Assay results gathered from unrelated publications.
Compare with care: the assays were run in different laboratories.
Target: Receptor tyrosine-protein kinase erbB-3 (ERBB3, Homo sapiens, UniProt P21860)

`COc1cnc(Nc2cccc(S(N)(=O)=O)c2)nc1N1CCN(c2ccccc2)CC1` has a remaining binding of 88% (binding; competition with immobilised ligand; 1 µM).
The remaining binding of `Cc1cnc(Nc2ccc(C(=O)N3CCC(N4CCCC4)CC3)cc2)nc1-c1cc2ccccc2s1` is reported as 89% (binding; competition with immobilised ligand; 1 µM).
With `CCN1CCN(Cc2ccc(C(=O)Nc3ccc(C)c(Oc4ccc5c(c4)CC(=O)N5)c3)cc2C(F)(F)F)CC1` the remaining binding was 100% (binding; competition with immobilised ligand; 1 µM).
The remaining binding of `O=C(NCCCN1CCOCC1)c1ccc(Nc2nccc(-c3cc4ccccc4s3)n2)cc1` is reported as 86% (binding; competition with immobilised ligand; 1 µM).
The remaining binding of `CN(C)c1nccc(-c2cnn3ncccc23)n1` is reported as 87% (binding; 1 µM).
`COc1ccc2c(O[C@@H]3C[C@H]4C(=O)N[C@]5(C(=O)O)CC5/C=C\CCCCC[C@H](NC(=O)OC5CCCC5)C(=O)N4C3)cc(-c3csc(NC(=O)C(C)C)n3)nc2c1C` (stereo partly shown) has a remaining binding of 88% (cell-free assay; competition with immobilised ligand; 1 µM).
For `COc1cnc(Nc2cccc(S(N)(=O)=O)c2)nc1N1CCN(c2ccccc2)C(=O)C1`, the remaining binding was 98% (binding; competition with immobilised ligand; 1 µM).
For `CC(C)(O)c1cncc(-c2nc3ccc(F)cc3n2C2CC2)c1`, the remaining binding was 80% (cell-free assay; competition with immobilised ligand; 1 µM).
`CC1CCCN1c1nccc(-c2cnn3ncccc23)n1` (stereo not shown) gave a remaining binding of 100% (binding; 1 µM).
`CCCOc1ccc([C@H]2[C@H](C(=O)O)[C@@H](c3ccc4c(c3)OCO4)CN2CC(=O)Nc2c(CC)cccc2CC)cc1` gave a remaining binding of 78% (cell-free assay; competition with immobilised ligand; 1 µM).
`C[C@H]1CCN(c2nccc(-c3cnn4ncccc34)n2)C1` gave a remaining binding of 100% (binding; 1 µM).
For `O=C(Nc1ccc(Oc2ccc(F)cc2)cc1)N1CCc2ncccc2[C@H]1c1ccc(F)cc1`, the remaining binding was 100% (cell-free assay; competition with immobilised ligand; 1 µM).
`O=C(NCCCN1CCOCC1)c1ccc(Nc2ncc(Cl)c(-c3ccc(Cl)s3)n2)cc1` has a remaining binding of 91% (binding; competition with immobilised ligand; 1 µM).
With `COc1ccnn2ncc(-c3ccnc(N(C)C)n3)c12` the remaining binding was 100% (binding; 1 µM).
With `Cc1noc([C@H]2C[C@@H](c3ccc(C(F)(F)F)cc3)CN(C(=O)N3CCS(=O)(=O)C3)C2)n1` the remaining binding was 100% (cell-free assay; competition with immobilised ligand; 1 µM).
`N[C@@H]1CCN(c2nccc(-c3cnn4ncccc34)n2)C1` has a remaining binding of 100% (binding; 1 µM).
For `C[C@H](c1ccc(F)cc1)N(Cc1cccc(C(=O)O)c1)C(=O)c1cnc2ccccc2c1`, the remaining binding was 68% (cell-free assay; competition with immobilised ligand; 1 µM).
`C[C@@H](c1ccc(-n2cnc3c(N)ncnc32)cc1)N1CCc2nn(C)c(Cc3ccccc3)c2C1=O` has a remaining binding of 55% (binding; competition with immobilised ligand; 0.1 µM).
`O=C(NCC1CCOCC1)c1n[nH]cc1NC(=O)c1c(F)cccc1F` has a remaining binding of 73% (binding; competition with immobilised ligand; 1 µM).
With `CN(CCCC(F)(F)F)c1nccc(-c2cnn3ncccc23)n1` the remaining binding was 100% (binding; 1 µM).
The remaining binding of `O=C(NCc1ncc(C(F)(F)F)cc1Cl)c1ccc2c(c1)C1(CCS(=O)(=O)CC1)[C@H](C1CC1)N2S(=O)(=O)c1ccc(F)cc1` is reported as 100% (cell-free assay; competition with immobilised ligand; 1 µM).
The remaining binding of `COc1ncc2cc3ccccc3nc2c1C#N` is reported as 76% (cell-free assay; competition with immobilised ligand; 5 µM).
